Screening data deposited in PubChem BioAssay by The Scripps Research Institute Molecular Screening Center.
In the library only some 1.9% were active in any assay of this set; here they are far more common.
CHRM5 PAM: potentiates acetylcholine response at human M5 receptor. P08912. AID 624038. activation, % at 3 µM. 0.3% of 360,000 active. CHO-K1 hM5, Fluo-8 calcium, ACh EC20 PAM; 0% = ACh EC20, 100% = ACh EC100;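 active = activation above the run cutoff, the mean activation of all test compounds plus 3 SD, cut at about 18% in these data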
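System – CHO-K1 hM5 cells · Compound – 3 µM, single dose · Incubation – compound preincubation 140 s before EC20 acetylcholine addition · Technique – Fluo-8 calcium fluorescence · Measure – Max/basal fluorescence ratio as % of EC20–EC100 ACh window · Benchmarks – low control EC20 acetylcholine (0%), high control EC100 acetylcholine (100%) · Replication – singlicate, one well per test compound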
M4 antag: blocks acetylcholine activation of human M4 receptor | CHO-hM4 cells, ACh EC80, Fluo-8 calcium fluorescence | P08173 | 0.73% of 360,000 active | inhibition, % at 3 µM | AID 624125;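 active = inhibition above its plate's cutoff, the mean inhibition of sample wells plus 3 SD, cut at about 27% in these data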;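 also: 0% = acetylcholine EC80 with DMSO and 100% = DMSO without agonist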
Target sequence (P08173 whole entry, looked up): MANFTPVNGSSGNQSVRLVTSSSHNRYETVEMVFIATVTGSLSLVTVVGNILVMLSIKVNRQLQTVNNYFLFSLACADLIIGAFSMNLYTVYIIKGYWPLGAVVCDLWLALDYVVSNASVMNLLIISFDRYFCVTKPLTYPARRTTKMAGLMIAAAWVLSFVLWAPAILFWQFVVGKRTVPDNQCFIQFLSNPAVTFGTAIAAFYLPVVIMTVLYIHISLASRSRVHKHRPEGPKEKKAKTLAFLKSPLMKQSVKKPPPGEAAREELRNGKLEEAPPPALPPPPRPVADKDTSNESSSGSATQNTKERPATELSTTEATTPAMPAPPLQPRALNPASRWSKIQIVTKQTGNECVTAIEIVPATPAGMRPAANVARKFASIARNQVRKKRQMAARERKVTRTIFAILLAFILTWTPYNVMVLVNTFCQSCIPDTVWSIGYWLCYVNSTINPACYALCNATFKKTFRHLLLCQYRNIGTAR
M5 ag: CHRM5 agonism in calcium assay; 0.19% of 360,000 active; CHO-K1 hM5 cells, Fluo-8 calcium fluorescence; 0% DMSO wells, 100% maximal acetylcholine response; AID 624037; activation, % at 3 µM;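 active = activation above the run's mean over test compounds plus 3 SD, cut at about 23% in these data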;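 also: signal is peak over basal fluorescence ratio across the kinetic read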
CHRM5 antagonist: CHRM5 antagonism in calcium assay. P08912. CHO-hM5 cells, Fluo-8 calcium fluorescence, ACh EC80. 0.59% of 360,000 active. AID 624040. inhibition, % at 3 µM;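 active = inhibition above a per-plate cutoff, the mean of that plate's test compounds plus 3 SD, cut at about 27% in these data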;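 also: 0% = acetylcholine EC80 with DMSO and 100% = DMSO without agonist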
CHRM4 PAM: potentiates acetylcholine response at human M4 receptor; P08173; CHO-K1 hM4/Gqi5, Fluo-8 calcium fluorescence, ACh EC20; 0% = ACh EC20, 100% = maximal ACh; activation, % at 3 µM; 0.4% of 360,000 active; AID 624126;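 active = activation above its plate's cutoff, the mean activation of sample wells plus 3 SD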
M4 ag: agonists of human muscarinic M4 receptor (CHRM4). AID 624127. 0.14% of 360,000 active. activation, % at 3 µM. P08173. CHO-K1 hM4/Gqi5, Fluo-8 calcium fluorescence; vehicle 0%, full acetylcholine response 100%;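 active = activation above the run mean over all test wells plus 3 SD, cut at about 32% in these data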;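 also: peak over basal fluorescence ratio per well then scaled between controls; 0% = DMSO wells and 100% = acetylcholine at EC100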
The depositor's hits bear a star.

SMILES | CHRM5 PAM | M4 antag | M5 ag | CHRM5 antagonist | CHRM4 PAM | M4 ag
O=C(NNS(=O)(=O)c1ccc([N+](=O)[O-])cc1)C(=O)Nc1cccc(C(=O)O)c1 | 6.5 | -8.8 | -2.5 | -6.8 | 18.6* | 0.7
O=c1[nH]c2ccccc2c2nc(-c3cccc(S(=O)(=O)N4CCCC4)c3)nn12 | -4.7 | 29.3* | -3.1 | 5.7 | 19.1 | 1.5
O=C(NNS(=O)(=O)c1ccc2ccccc2c1)C1CCN(Cc2ccccc2)CC1 | -23.4 | 41.5* | -4.2 | 46.4* | -23.0 | 2.3
O=S(=O)(C/C(=C/CO)S(=O)(=O)c1ccccc1)c1ccccc1 | 1.8 | 30.4* | -0.4 | 3.2 | 0.8 | 0.4
COc1ccc(C(=O)OCC(=O)NC(=O)Nc2ccccc2F)c(OC)c1 | -7.8 | 9.1 | 1.2 | 14.1 | 21.5* | 0.4
CCN(Cc1nc2ccccc2c(=O)[nH]1)C(=O)c1cccc(OCc2c(C)noc2C)c1 | -7.5 | -4.8 | 5.1 | 10.4 | -4.7 | 7.0
CC(C)Oc1ccc(S(=O)(=O)N2CCOCC2)cc1NC(=O)c1ccc(N2CCCC2=O)cc1 | -11.9 | -0.9 | -4.9 | 28.5* | -4.9 | 4.2
O=C(Nc1ccccc1C(=O)O)c1cccc(NC(=O)c2ccc(Br)o2)c1 | 0.2 | -7.0 | 4.1 | -4.8 | 18.4* | -1.4
CN(C)c1ccc(C(=O)OCC(=O)NC2CCCCC2)cc1 | 34.9* | -16.4 | 1.2 | -15.4 | 0.9 | 2.1
CCNC(=O)C1CCCN(C(=O)c2cccc(Cl)c2)CC1 (centres undefined) | 1.7 | 4.1 | 0.6 | 3.5 | 1.5 | 0.6
COc1ccc(N2CCN(C(=O)c3cccn4c(=O)c5ccccc5nc34)CC2)cc1 | -3.5 | -3.3 | 2.8 | 3.5 | 3.8 | 1.4
COC(=O)c1[nH]c2c(c1C)C(=O)CC(c1cccs1)C2 (centres undefined) | -0.3 | 12.0 | -6.7 | 4.9 | 29.8* | 10.2
CCOC(=O)c1c(C)[nH]c(C)c1C(=O)CSc1ncccn1 | 24.9* | -13.4 | -0.1 | -0.7 | 5.6 | 1.5
CCCCNc1c(-c2ccc(SC(C)CC)cc2)nc2ccccn12 (centres undefined) | -29.1 | 45.3* | -1.1 | 25.3 | -11.8 | 10.9
O=C(O)c1cccc(N2C(=O)c3cccc4c(Cl)ccc(c34)C2=O)c1 | -2.0 | 1.0 | -1.9 | -3.9 | 7.0 | 2.0
CCOC(=O)Nc1ccc2c(c1)N(C(=O)OC)c1ccccc1CC2 | -0.4 | -6.1 | -2.7 | 1.4 | 9.8 | -0.1
COc1ccc(CN(C)C(=O)COC(=O)c2ccc(-c3ccccc3)cc2)c(OC)c1OC | -19.9 | 4.1 | -0.6 | 12.6 | -8.8 | 13.7
CCCCCCSc1cccc(-c2nc3ccc(C)cn3c2NCc2ccccc2)c1 | -2.6 | 14.4 | -1.5 | 13.6 | -8.7 | 5.4
CN1CCN(C2=Cc3ccccc3Sc3cc(F)c(Cl)cc32)CC1 | -29.0 | 28.7* | -12.5 | 14.9 | -18.8 | 4.0
CC(C)(C#CC(O)(c1ccccc1)c1ccccc1)N1CCCC1 | -16.5 | 79.3* | -11.2 | 69.5* | -25.8 | 0.2
Cc1ccc(C(C)C)cc1OCC(=O)NNC(=O)Nc1ccccc1 | -3.8 | 61.0* | -6.2 | -0.4 | -15.9 | 3.6
COc1ccc(-c2csc(NC(=O)CN3C(=O)C4CC=CCC4C3=O)n2)cc1OC (centres undefined) | -13.5 | 8.2 | -0.9 | 28.6* | -5.5 | 8.5
O=C1N[C@@H](c2ccccc2)COC(=O)[C@H](Cc2ccc(F)cc2)C/C=C\C[C@H]1CC(=O)N(CCO)Cc1ccccc1 | 18.1* | 1.1 | 3.0 | -5.0 | -0.4 | 0.8
COc1cc(/C=C2\SC(=S)N(Nc3ncc(C(F)(F)F)cc3Cl)C2=O)ccc1O | -47.1 | 38.8* | 6.0 | 26.6 | -17.6 | 24.8
CCOc1ccc2c(S(=O)(=O)O)cccc2c1[N+](=O)[O-] | 3.5 | -8.7 | 1.6 | 11.1 | 6.2 | 0.5
SMILES | CHRM5 PAM | M4 antag | M5 ag | CHRM5 antagonist | CHRM4 PAM | M4 ag
Cc1ccc(S(=O)(=O)N2CCOCC2)cc1NC(=O)CSc1nnc(COc2ccccc2F)n1N | 7.9 | -12.1 | 1.7 | -5.3 | -0.8 | 0.8
CCOc1ccc(CCNC(=O)c2cc(C)on2)cc1OCC | -3.3 | -15.2 | -2.4 | -4.8 | 20.8* | 2.4
CCOC(=O)C1CCCN(C(=O)c2cccc3ccccc23)C1 (centres undefined) | -1.6 | 13.9 | -0.8 | 8.2 | -6.3 | 0.4
CCN(CC)CCN1C(=O)c2ccccc2NC1c1ccccc1F (centres undefined) | -22.6 | 29.3* | -6.8 | 13.7 | -15.3 | 0.5
CCN(CC)CCNC(=O)c1ccc(NC(=O)Cc2ccccc2F)cc1 | 6.7 | -6.5 | -10.6 | -4.8 | 8.3 | 0.2
c1ccc(COc2ncnc3c2ncn3CCCNCCN2CCOCC2)cc1 | 3.7 | -1.9 | -0.7 | -7.1 | 5.3 | 0.5
COCCNC(=S)N(CCc1c(C)[nH]c2ccc(OC)cc12)Cc1cccnc1 | -8.5 | -14.1 | -3.2 | 20.6 | -3.5 | 1.2
O/N=C/c1cccc[n+]1CCCCCC[n+]1ccccc1/C=N/O | 2.8 | 13.3 | -20.8 | 2.8 | -8.7 | 0.2
COc1cccc(O)c1CN1CCC(Oc2ccc(C(=O)NCc3ccccn3)cc2)CC1 | -2.3 | 9.5 | -4.1 | 9.3 | -7.3 | 2.6
CCN1CCN(CC(=O)N2N=C(c3cccs3)CC2c2ccc(OC)c(OC)c2)C(=O)C1=O (centres undefined) | 6.1 | -11.9 | -2.1 | 6.0 | 0.6 | 0.5
CCOC(=O)C1(Cc2ccccc2)CCN(Cc2ccc3c(c2)OCCO3)CC1 | -12.7 | -2.3 | 0.0 | 7.3 | -6.1 | 14.7
CCCn1c(=O)c(C(=O)NCc2ccco2)c(O)c2ccccc21 | 7.7 | -3.4 | 0.6 | -2.7 | -0.8 | 0.8
O=C(O)CCCn1ccc2cc(S(=O)(=O)N3CCCC3)ccc21 | -3.8 | -1.0 | -6.0 | 11.2 | 6.6 | 3.8
Cc1nc2ccccc2cc1OCc1ccccc1 | -14.4 | 6.0 | 2.1 | 23.7 | -10.1 | 6.4
COc1cc(/C=C/C(=O)c2ccc([N+](=O)[O-])o2)ccc1O | -1.1 | 1.2 | 0.2 | 8.6 | 6.6 | 0.4
Cc1oc2c(CN3CCCCC3C)c(O)ccc2c(=O)c1-c1ccc(Br)cc1 (centres undefined) | 0.0 | 18.5 | -4.3 | 5.2 | -17.2 | -0.2
C/C(=N\Nc1c(F)c(F)c(Br)c(F)c1F)c1ccncc1 | 2.6 | -17.9 | -11.2 | 4.7 | 14.7* | 1.4
Cc1ccc(C(=O)OCC(=O)N2CC(C)OC(C)C2)cc1 (centres undefined) | -8.5 | -6.5 | -2.6 | 22.5 | 15.7* | 2.3
O=[N+]([O-])c1cccc(/C=N/Nc2nnc(-c3ccccc3)c(-c3ccccc3)n2)c1 | -2.8 | -12.3 | -1.3 | -0.9 | 33.6* | 1.3
O=C(NCCO[N+](=O)[O-])c1cccnc1 | -18.6 | 73.6* | -1.2 | 37.7* | -16.8 | 0.1
